Source: PubChem (several laboratories)
LYP inh 2 = LYP (human) phosphatase inhibition; Q9Y2R2; recombinant LYP catalytic domain, DiFMUP fluorescence; inhibition, % at 2 µM; 96,000 tested, 0.21% active; AID 640;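 active = inhibition at 2 µM at or above a set limit, the screen mean plus 3 SD, cut at about 24% in these data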
PTPN22 act = increases human PTPN22 phosphatase activity. AID 697. activation, % at 2 µM. Q9Y2R2. recombinant LYP, DiFMUP fluorescence; 0 = plate median, 100 = signal doubled. 96,000 tested, 0.11% active;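 active = activation at 2 µM above a set limit, the mean plus 5 SD, cut at about 37% in these data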
Rev-RRE block = disrupts HIV-1 Rev binding to RRE RNA; P05866; Rev peptide-RRE RNA binding, FRET; inhibition, % at 8 µM; 97,000 tested, 0.79% active; AID 704;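 active = inhibition above the screen-wide mean plus 3 SD, cut at about 35% in these data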
Target sequence (P05866 whole entry, looked up): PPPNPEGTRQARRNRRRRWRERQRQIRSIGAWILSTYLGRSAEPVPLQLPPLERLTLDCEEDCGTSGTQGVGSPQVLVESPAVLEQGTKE
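Test system – labelled RRE RNA duplex and labelled Rev peptide · Reagent – labelled Rev peptide · Doses – one concentration, 8 µM nominal · Incubation – 5 + 15 min at 25 °C · Signal – FRET fluorescence readout · Read-out basis – % inhibition of FRET ratio versus controls · Control set – DMSO wells as 0% and neomycin B wells as 100% inhibition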
PLK1 inh = blocks human PLK1 kinase activity. AID 619. recombinant PLK1 kinase, TR-FRET peptide phosphorylation. 97,000 tested, 0.53% active. inhibition, % at 10 µM;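 active = inhibition of 50% or more in the single-concentration screen; inactive = inhibition below 50%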
Target sequence (P53350 whole entry, looked up): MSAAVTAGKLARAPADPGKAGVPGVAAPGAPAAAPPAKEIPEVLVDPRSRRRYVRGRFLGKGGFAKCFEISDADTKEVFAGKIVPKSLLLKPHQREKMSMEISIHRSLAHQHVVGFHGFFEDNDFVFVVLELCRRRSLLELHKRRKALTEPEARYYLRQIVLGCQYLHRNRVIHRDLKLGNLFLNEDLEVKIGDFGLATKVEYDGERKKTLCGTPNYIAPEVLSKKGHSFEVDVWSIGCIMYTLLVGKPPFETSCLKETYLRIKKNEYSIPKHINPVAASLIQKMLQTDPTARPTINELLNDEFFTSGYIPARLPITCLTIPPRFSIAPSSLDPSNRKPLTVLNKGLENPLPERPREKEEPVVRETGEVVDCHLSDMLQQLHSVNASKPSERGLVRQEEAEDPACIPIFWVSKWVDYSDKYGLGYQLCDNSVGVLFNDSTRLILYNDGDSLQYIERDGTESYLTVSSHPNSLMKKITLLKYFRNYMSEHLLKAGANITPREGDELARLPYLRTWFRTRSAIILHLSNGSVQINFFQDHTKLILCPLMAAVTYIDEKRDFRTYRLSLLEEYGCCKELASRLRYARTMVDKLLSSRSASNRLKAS
PLK1 PBD inh = Plk1 (human) PBD binding inhibition. inhibition, %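 (tested at about 20 µM)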. 97,000 tested, 0.13% active. P53350. Plk1 PBD phosphopeptide binding, fluorescence polarization. AID 693; in the data active = inhibition above about 34%, passing the limit was not always enough
hDAT+cocaine = human DAT dopamine uptake with cocaine, either direction; Q01959; 110,000 tested, 1.3% active; LLC-PK1 hDAT cells, [14C]-dopamine uptake with cocaine IC80; actives deviate in either direction; B-score at 10 µM;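 active = Z score or B-score, a plate-position-corrected score, falls beyond the plate's 99.7% confidence bounds, in either direction; inactive = both scores lie inside the 99.7% bounds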
Each line names hits and unclear results; the compound was inactive in the other large screens; [ ] = another dose, or the depositor's remark. Compounds with a hit are over-represented: about 2.7% of the library has one in this group of screens.

O=C(c1ccc(Oc2ccccc2)cc1)c1nc2c(n1O)CCCC2	none
C/C(CC(=O)Nc1ccccn1)=N\NC(=O)C(=O)Nc1ccccc1C	hDAT+cocaine 3.23
O=C(Cn1c(=O)[nH]c2ccsc2c1=O)NC1CCCCC1	hDAT+cocaine -2.71
COc1cccc(C(=O)N(Cc2cc3cc(C)ccc3[nH]c2=O)CC2CCCO2)c1 (stereo not given)	hDAT+cocaine 3 (no result: LYP inh 2, PTPN22 act, Rev-RRE block, PLK1 inh, PLK1 PBD inh)
CC1=C(C(=O)OCc2ccccc2)C(c2cccnc2)c2c(n(C)c(=O)n(C)c2=O)N1 (stereo not given)	none
CCCc1nc(SCc2cccnc2)c2c(=O)n(C)c(=O)n(C)c2n1	none
CCc1cc(=O)oc2cc(OCC(=O)O)c(Cl)cc12	none
O=C(OCC1OC(n2cnc3c(N(C(=O)c4ccccc4)C(=O)c4ccccc4)ncnc32)C(O)C1F)c1ccccc1 (stereo not given)	LYP inh 2 60
O=C(NCCc1c[nH]c2ccccc12)C(F)(F)F	none
Cc1cc(C)nc(SCc2nnc(SCC(=O)N3CCCc4ccccc43)o2)n1	hDAT+cocaine 3.26
O=[n+]1c2c(n([O-])c3cc(F)c(N4CCCC4)cc31)CCC2	Rev-RRE block 66[fluorescence artefact?]
O=C(CCN1C(=O)c2ccccc2C1=O)N1CCN(Cc2ccccc2)CC1	none
CC(C)(C)OC(=O)N1CC=C2C(C#N)=C(N)C(C#N)(C#N)[C@H](c3cccnc3)[C@H]2C1	none (no result: LYP inh 2, PTPN22 act, Rev-RRE block, PLK1 inh, PLK1 PBD inh)
CCc1ccc(-c2nc(CN3CCCC(C(=O)O)C3)c(C)o2)cc1 (stereo not given)	none
O=C(Nc1ccc(OC(F)F)c(Cl)c1)Nc1ccc2c(c1)OCO2	hDAT+cocaine -7
O=C(CSCc1ccc(F)cc1)N1CCN(c2ccc(F)cc2)CC1	none
COc1cccc(-n2c(SCC(=O)N3c4ccccc4CC3C)nnc2-c2ccco2)c1 (stereo not given)	hDAT+cocaine 2.9
O=C1[C@H]2[C@H](C=CC[C@H]2C(=O)N2CCOCC2)CCN1Cc1ccccc1	none (no result: LYP inh 2, PTPN22 act, Rev-RRE block, PLK1 inh, PLK1 PBD inh)
Oc1c(Cl)cc(Cl)cc1C=Nc1ccc2c(c1)OCCO2	Rev-RRE block 46
CCCN1C=CC(=C/C=C(\C#N)C(=O)OCC)C=C1	Rev-RRE block 136.1[fluorescence artefact?]
CN1C2CCC1/C(=C\c1ccccc1)C(=O)/C2=C\c1ccccc1	none
COc1cc(C2C(C(C)=O)=C(O)C(=O)N2CCc2ccc(OC)c(OC)c2)ccc1O (stereo not given)	none
COc1cc(CCCN2C(=S)NC[C@@H]2Cc2ccccc2)cc(OC)c1OC	hDAT+cocaine 2.99 (no result: LYP inh 2, PTPN22 act, Rev-RRE block, PLK1 inh, PLK1 PBD inh)
COc1cc(C)nc(Oc2ccc(OCCOc3ccc(C)cc3)nn2)n1	none
Cc1[nH]c2ccccc2c1/C=C(\C#N)S(=O)(=O)c1ccccc1	none
COc1ccc(N2C(=O)CSC2c2ccncc2)cc1 (stereo not given)	hDAT+cocaine -7.4 (no result: LYP inh 2, PTPN22 act, Rev-RRE block, PLK1 inh, PLK1 PBD inh)
CCOC(=O)n1c(=O)n(Cc2ccc(Cl)c(Cl)c2)c2ccccc21	none
O=[n+]1c2c(n([O-])c3cc(F)c(N4CCCC4)cc31)CCCC2	Rev-RRE block 79[fluorescence artefact?]
CC1=C(C(=O)OCCOc2ccccc2)C(c2ccc(C)o2)C2=C(CC(C)(C)CC2=O)N1 (stereo not given)	hDAT+cocaine 3.7
Cc1ccc(CSc2nnc(-c3ccco3)o2)cc1	none
CCn1c(-c2c[nH]c3ccccc23)n[nH]c1=S	none
CCN1CC=C2C(C#N)=C(N)C(C#N)(C#N)C(c3cc(Cl)ccc3Cl)C2C1 (stereo not given)	Rev-RRE block 66 (no result: hDAT+cocaine)
COc1ccc(S(=O)(=O)c2c(N)n(Cc3ccco3)c3nc4ccccc4nc23)cc1	Rev-RRE block 53
Cn1c(CSCc2ccc(Cl)cc2)nnc1SCC(=O)Nc1nccs1	none
CCO[C@H]1OC(C(=O)NCc2ccccc2)=C[C@@H](C2CC2)[C@@H]1CCCO	none (no result: LYP inh 2, PTPN22 act, Rev-RRE block, PLK1 inh, PLK1 PBD inh)
CC(C)N1CC=C2C(C#N)=C(N)C(C#N)(C#N)[C@H](c3ccoc3)[C@H]2C1	Rev-RRE block 107[fluorescence artefact?]
COc1ccc(C2C(C#N)=C(N)SC(N)=C2C#N)cc1OC	Rev-RRE block 110[fluorescence artefact?]
O=C(Nc1ccc2oc(-c3cccc4ccccc34)nc2c1)c1ncn[nH]1	LYP inh 2 52
CCOc1cc(C(=O)Nc2ccc3c(c2)OCO3)ccc1OC(F)F	none
CC(C)(C)c1ccc(C2(C)NC(=O)N(CC(=O)Nc3ccc4c(c3)OCO4)C2=O)cc1 (stereo not given)	none
CCOc1cc(C2C(C(=O)c3ccc(C)o3)=C(O)C(=O)N2CCc2ccccc2)ccc1O (stereo not given)	hDAT+cocaine -4.6
NC(=O)C1CCN(C(c2ccccc2Cl)c2nnnn2CC2CCCO2)CC1 (stereo not given)	LYP inh 2 29.0
COC(=O)c1[nH]c2ccc(C)cc2c1NC(=O)CN1CCN(C(=O)c2ccccc2)CC1	hDAT+cocaine 2.66
Cn1c(CSCc2ccc(F)cc2)nnc1SCC(=O)Nc1nccs1	PLK1 inh 52
Cc1c(Cl)cccc1-n1c(SCC(=O)N(C)Cc2ccccc2)nnc1-c1ccncc1	hDAT+cocaine 3.8
COC(=O)[C@H](Cc1ccccc1)NC(=O)NCc1cccs1	none
COc1ccc(NC(=O)CSc2nnc(-c3ccoc3C)n2CCc2ccccc2)cc1	hDAT+cocaine 4.2
CSC1=NCCN1C(=O)COc1ccccc1	PLK1 inh 69 (no result: LYP inh 2, PTPN22 act)
CCCc1nc(C(C)(C)O)c(C(=O)O)n1Cc1ccc(-c2ccccc2-c2nn[nH]n2)cc1	none (no result: LYP inh 2, PTPN22 act, Rev-RRE block, PLK1 inh, PLK1 PBD inh)
Nc1nc(N)c2sc3nc(C(F)(F)F)cc(C(F)(F)F)c3c2n1	Rev-RRE block 37.0
Cc1sc2nc(CN(Cc3cccs3)C(=O)NC3CCCCC3)[nH]c(=O)c2c1C	PLK1 inh 57
Cc1ccc(SCCC(=O)NCCSCc2ccccc2C)cc1	none
O=C(CSc1ncn[nH]1)Nc1nnc(-c2ccccc2)s1	PLK1 inh 63 (no result: LYP inh 2, PTPN22 act)
Cc1cc(N)ccc1-n1c(C)ccc1C	none (no result: LYP inh 2, PTPN22 act, Rev-RRE block, PLK1 inh, PLK1 PBD inh)
O=C(C1=C[C@@H](c2csc3ccccc23)C[C@@H](OCCCCO)O1)N1CCN(Cc2ccc3c(c2)OCO3)CC1	none (no result: LYP inh 2, PTPN22 act, Rev-RRE block, PLK1 inh, PLK1 PBD inh)
COc1ccc(C2SCCN2S(=O)(=O)c2ccc(F)cc2)cc1OC (stereo not given)	none
O=C(Nc1ccccc1N1CCN(c2ccc(F)cc2)CC1)c1ccccc1	none
O=C(c1ccco1)[C@@H]1[C@@H]2C(=O)N(c3ccc(Br)cc3)C(=O)[C@@H]2C2c3ccccc3C=CN21 (stereo not given in full)	Rev-RRE block 41
Cc1cccc2sc(NC(=O)C3c4ccccc4Oc4ccccc43)nc12	none
O=C(COc1ccccc1)NC(NC(=S)Nc1ccccc1O)C(Cl)(Cl)Cl (stereo not given)	hDAT+cocaine -3.7
CSc1nc2cc(Oc3cccc(Cl)c3Cl)c(Cl)cc2[nH]1	none (no result: LYP inh 2, PTPN22 act, Rev-RRE block, PLK1 inh, PLK1 PBD inh)
